Results taken from ChEMBL document CHEMBL1275584, “Genetically engineered lipopeptide antibiotics related to A54145 and daptomycin with improved properties” (Antimicrob Agents Chemother, 2010).
Converted amounts (≈) assume the structure as drawn.

What was measured:
Assay type in all cases: functional
Staphylococcus aureus [1] = assay: Antibacterial activity against Staphylococcus aureus 42 in presence of 1% bovine pulmonary surfactant by CLSI method; details: Staphylococcus aureus, 42, Pulmonary surfactant
Outline: (§1)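 Broth MIC in Mueller-Hinton broth with 50 mg/liter CaCl2, run with or without 1% bovine pulmonary surfactant, following CLSI methods. Colonies came from frozen stocks streaked on sheep-blood tryptic soy agar (37°C, ~24 h). Incubation was at 37°C with rotation at 200 rpm. The ratio is MIC with surfactant divided by MIC without.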

Staphylococcus aureus [2] = assay: Antibacterial activity against Staphylococcus aureus 42 in absence of 1% bovine pulmonary surfactant by CLSI method; details: Staphylococcus aureus, 42, Pulmonary surfactant; outline: as §1
Staphylococcus aureus [3] = assay: Ratio of MIC for Staphylococcus aureus 42 in presence of 1% bovine pulmonary surfactant to MIC for Staphylococcus aureus 42 in absence of 1% bovine pulmonary surfactant; outline: as §1

MIC (Staphylococcus aureus [1]) [µg/mL]	MIC (Staphylococcus aureus [2]) [µg/mL]	SMILES	Ratio (Staphylococcus aureus [3])
16	1 (≈ 0.618 µM)	CC(C)CCCCCCCC(=O)N[C@@H](Cc1c[nH]c2ccccc12)C(=O)N[C@H](CC(N)=O)C(=O)N[C@@H](CC(=O)O)C(=O)N[C@@H]1C(=O)NCC(=O)N[C@@H](CCCN)C(=O)N[C@@H](CC(=O)O)C(=O)N[C@H](C)C(=O)N[C@@H](CC(=O)O)C(=O)NCC(=O)N[C@H](C)C(=O)N[C@@H]([C@H](C)CC(=O)O)C(=O)N[C@@H](CC(=O)c2ccccc2N)C(=O)O[C@H]1C	16
64	0.5 (≈ 0.306 µM)	CC(C)CCCCCCCC(=O)N[C@@H](Cc1c[nH]c2ccccc12)C(=O)N[C@H](CC(N)=O)C(=O)N[C@@H](CC(=O)O)C(=O)N[C@@H]1C(=O)NCC(=O)N[C@@H](CCCN)C(=O)N[C@@H](CC(=O)O)C(=O)N[C@H](C)C(=O)N[C@@H](CC(=O)O)C(=O)NCC(=O)N[C@H](CO)C(=O)N[C@@H]([C@H](C)CC(=O)O)C(=O)N[C@@H](CC(=O)c2ccccc2N)C(=O)O[C@H]1C	128
32	1 (≈ 0.613 µM)	CC(C)CCCCCCCC(=O)N[C@@H](Cc1c[nH]c2ccccc12)C(=O)N[C@H](CC(N)=O)C(=O)N[C@@H](CC(=O)O)C(=O)N[C@@H]1C(=O)NCC(=O)N[C@@H](CCCN)C(=O)N[C@@H](CC(=O)O)C(=O)N[C@H](C)C(=O)N[C@@H](CC(=O)O)C(=O)NCC(=O)N[C@H](CO)C(=O)N[C@@H]([C@H](C)CC(=O)O)C(=O)N[C@@H](Cc2c[nH]c3ccccc23)C(=O)O[C@H]1C	32
8	2 (≈ 1.28 µM)	CC[C@H](C)[C@@H]1NC(=O)[C@H]([C@H](C)CC(=O)O)NC(=O)[C@@H](CO)NC(=O)CNC(=O)[C@H](CC(=O)O)NC(=O)[C@@H](C)NC(=O)[C@H](CC(=O)O)NC(=O)[C@H](CCCN)NC(=O)CNC(=O)[C@@H](NC(=O)[C@H](CC(=O)O)NC(=O)[C@@H](CC(N)=O)NC(=O)[C@H](Cc2c[nH]c3ccccc23)NC(=O)CCCCCCCC(C)C)[C@H](C)OC1=O	4
8	4 (≈ 2.59 µM)	CC(C)CCCCCCCC(=O)N[C@@H](Cc1c[nH]c2ccccc12)C(=O)N[C@H](CC(N)=O)C(=O)N[C@@H](CC(=O)O)C(=O)N[C@@H]1C(=O)NCC(=O)N[C@@H](CCCN)C(=O)N[C@@H](CC(=O)O)C(=O)N[C@H](C)C(=O)N[C@@H](CC(=O)O)C(=O)NCC(=O)N[C@H](CO)C(=O)N[C@@H]([C@H](C)CC(=O)O)C(=O)N[C@@H](C(C)C)C(=O)O[C@H]1C	2
16	8 (≈ 4.94 µM)	CC(C)CCCCCCCC(=O)N[C@@H](Cc1c[nH]c2ccccc12)C(=O)N[C@H](CC(N)=O)C(=O)N[C@@H](CC(=O)O)C(=O)N[C@@H]1C(=O)NCC(=O)N[C@@H](CCCN)C(=O)N[C@@H](CC(=O)O)C(=O)N[C@H](C)C(=O)N[C@@H](CC(=O)O)C(=O)NCC(=O)N[C@H](CO)C(=O)N[C@@H](CCC(=O)O)C(=O)N[C@@H](CC(=O)c2ccccc2N)C(=O)O[C@H]1C	2
16	1 (≈ 0.602 µM)	CC(C)CCCCCCCC(=O)N[C@@H](Cc1c[nH]c2ccccc12)C(=O)N[C@H](CC(N)=O)C(=O)N[C@@H](CC(=O)O)C(=O)N[C@@H]1C(=O)NCC(=O)N[C@@H](CCCN)C(=O)N[C@@H](CC(=O)O)C(=O)N[C@H](C)C(=O)N[C@@H](CC(=O)O)C(=O)NCC(=O)N[C@H](CC(N)=O)C(=O)N[C@@H]([C@H](C)CC(=O)O)C(=O)N[C@@H](CC(=O)c2ccccc2N)C(=O)O[C@H]1C	16
32	1 (≈ 0.582 µM)	CC(C)CCCCCCCC(=O)N[C@@H](Cc1c[nH]c2ccccc12)C(=O)N[C@H](CC(N)=O)C(=O)N[C@@H](CC(=O)O)C(=O)N[C@@H]1C(=O)NCC(=O)N[C@@H](CCCN)C(=O)N[C@@H](CC(=O)O)C(=O)N[C@H](CCCCN)C(=O)N[C@@H](CC(=O)O)C(=O)NCC(=O)N[C@H](CC(N)=O)C(=O)N[C@@H]([C@H](C)CC(=O)O)C(=O)N[C@@H](CC(=O)c2ccccc2N)C(=O)O[C@H]1C	32
16	2 (≈ 1.22 µM)	CC[C@H](C)[C@@H]1NC(=O)[C@H]([C@H](C)CC(=O)O)NC(=O)[C@@H](CO)NC(=O)CNC(=O)[C@H]([C@H](OC)C(=O)O)NC(=O)[C@@H](CCCCN)NC(=O)[C@H](CC(=O)O)NC(=O)[C@H](C)NC(=O)CN(C)C(=O)[C@@H](NC(=O)[C@@H](NC(=O)[C@@H](CCC(=O)O)NC(=O)[C@H](Cc2c[nH]c3ccccc23)NC(=O)CCCCCCCC(C)C)[C@H](O)C(N)=O)[C@H](C)OC1=O	8
32	1 (≈ 0.619 µM)	CC[C@H](C)[C@@H]1NC(=O)[C@H]([C@H](C)CC(=O)O)NC(=O)[C@@H](CC(N)=O)NC(=O)CNC(=O)[C@H]([C@H](OC)C(=O)O)NC(=O)[C@@H](C)NC(=O)[C@H](CC(=O)O)NC(=O)[C@H](C)NC(=O)CN(C)C(=O)[C@@H](NC(=O)[C@@H](NC(=O)[C@@H](CCC(=O)O)NC(=O)[C@H](Cc2c[nH]c3ccccc23)NC(=O)CCCCCCCC(C)C)[C@H](O)C(N)=O)[C@H](C)OC1=O	32
64	8 (≈ 4.82 µM)	CC[C@H](C)[C@@H]1NC(=O)[C@H]([C@H](C)CC(=O)O)NC(=O)[C@@H](CC(N)=O)NC(=O)CNC(=O)[C@H]([C@H](OC)C(=O)O)NC(=O)[C@@H](CC(N)=O)NC(=O)[C@H](CC(=O)O)NC(=O)[C@H](C)NC(=O)CN(C)C(=O)[C@@H](NC(=O)[C@@H](NC(=O)[C@@H](CCC(=O)O)NC(=O)[C@H](Cc2c[nH]c3ccccc23)NC(=O)CCCCCCCC(C)C)[C@H](O)C(N)=O)[C@H](C)OC1=O	8
16	2 (≈ 1.21 µM)	CC[C@H](C)[C@@H]1NC(=O)[C@H]([C@H](C)CC(=O)O)NC(=O)[C@@H](CC(N)=O)NC(=O)CNC(=O)[C@H]([C@H](OC)C(=O)O)NC(=O)[C@@H](CCCCN)NC(=O)[C@H](CC(=O)O)NC(=O)[C@H](C)NC(=O)CN(C)C(=O)[C@@H](NC(=O)[C@H](CC(N)=O)NC(=O)[C@@H](CCC(=O)O)NC(=O)[C@H](Cc2c[nH]c3ccccc23)NC(=O)CCCCCCCC(C)C)[C@H](C)OC1=O	8
128	64 (≈ 39.2 µM)	CC[C@H](C)[C@@H]1NC(=O)[C@H](CCC(=O)O)NC(=O)[C@@H](CO)NC(=O)CNC(=O)[C@H]([C@H](OC)C(=O)O)NC(=O)[C@@H](CCCCN)NC(=O)[C@H](CC(=O)O)NC(=O)[C@H](C)NC(=O)CN(C)C(=O)[C@@H](NC(=O)[C@@H](NC(=O)[C@@H](CCC(=O)O)NC(=O)[C@H](Cc2c[nH]c3ccccc23)NC(=O)CCCCCCCC(C)C)[C@H](O)C(N)=O)[C@H](C)OC1=O	2
8	8 (≈ 4.95 µM)	CC[C@H](C)[C@@H]1NC(=O)[C@H](CCC(=O)O)NC(=O)[C@@H](CC(N)=O)NC(=O)CNC(=O)[C@H]([C@H](OC)C(=O)O)NC(=O)[C@@H](CO)NC(=O)[C@H](CC(=O)O)NC(=O)[C@H](C)NC(=O)CN(C)C(=O)[C@@H](NC(=O)[C@@H](NC(=O)[C@@H](CCC(=O)O)NC(=O)[C@H](Cc2c[nH]c3ccccc23)NC(=O)CCCCCCCC(C)C)[C@H](O)C(N)=O)[C@H](C)OC1=O	1
16	16 (≈ 9.73 µM)	CC[C@H](C)[C@@H]1NC(=O)[C@H](CCC(=O)O)NC(=O)[C@@H](CC(N)=O)NC(=O)CNC(=O)[C@H]([C@H](OC)C(=O)O)NC(=O)[C@@H](CC(N)=O)NC(=O)[C@H](CC(=O)O)NC(=O)[C@H](C)NC(=O)CN(C)C(=O)[C@@H](NC(=O)[C@@H](NC(=O)[C@@H](CCC(=O)O)NC(=O)[C@H](Cc2c[nH]c3ccccc23)NC(=O)CCCCCCCC(C)C)[C@H](O)C(N)=O)[C@H](C)OC1=O	1
16	8 (≈ 4.95 µM)	CC[C@H](C)[C@@H]1NC(=O)[C@H](CCC(=O)O)NC(=O)[C@@H](C)NC(=O)CNC(=O)[C@H]([C@H](OC)C(=O)O)NC(=O)[C@@H](CCCCN)NC(=O)[C@H](CC(=O)O)NC(=O)[C@H](C)NC(=O)CN(C)C(=O)[C@@H](NC(=O)[C@@H](NC(=O)[C@@H](CCC(=O)O)NC(=O)[C@H](Cc2c[nH]c3ccccc23)NC(=O)CCCCCCCC(C)C)[C@H](O)C(N)=O)[C@H](C)OC1=O	2
8	4 (≈ 2.5 µM)	CC[C@H](C)[C@@H]1NC(=O)[C@H](CCC(=O)O)NC(=O)[C@@H](CC(N)=O)NC(=O)CNC(=O)[C@H]([C@H](OC)C(=O)O)NC(=O)[C@@H](C)NC(=O)[C@H](CC(=O)O)NC(=O)[C@H](C)NC(=O)CN(C)C(=O)[C@@H](NC(=O)[C@@H](NC(=O)[C@@H](CCC(=O)O)NC(=O)[C@H](Cc2c[nH]c3ccccc23)NC(=O)CCCCCCCC(C)C)[C@H](O)C(N)=O)[C@H](C)OC1=O	2
